Source: paper PMC4065498 (Chemical research in toxicology, 2010)
“And” between values parts separate entries of the source, which are not always exact repeats. Identical values can stand only once. “Also recorded” adds a separate entry of the source.

How the values were obtained:
[1] = test system: lipid glyceryl ester hydrolase activities of THP1 monocyte lysates
recombinant human CES1 [2] = molecular target: T1, recombinant human CES1 (Homo sapiens, UniProt P23141); experiment: Hydrolysis of 2AG and PG-Gs by recombinant CES1; format: biochemical; conditions: for Km / kcat: human CES1, average ± SE of 2-4 independent experiments
T1 sequence (P23141 18-567): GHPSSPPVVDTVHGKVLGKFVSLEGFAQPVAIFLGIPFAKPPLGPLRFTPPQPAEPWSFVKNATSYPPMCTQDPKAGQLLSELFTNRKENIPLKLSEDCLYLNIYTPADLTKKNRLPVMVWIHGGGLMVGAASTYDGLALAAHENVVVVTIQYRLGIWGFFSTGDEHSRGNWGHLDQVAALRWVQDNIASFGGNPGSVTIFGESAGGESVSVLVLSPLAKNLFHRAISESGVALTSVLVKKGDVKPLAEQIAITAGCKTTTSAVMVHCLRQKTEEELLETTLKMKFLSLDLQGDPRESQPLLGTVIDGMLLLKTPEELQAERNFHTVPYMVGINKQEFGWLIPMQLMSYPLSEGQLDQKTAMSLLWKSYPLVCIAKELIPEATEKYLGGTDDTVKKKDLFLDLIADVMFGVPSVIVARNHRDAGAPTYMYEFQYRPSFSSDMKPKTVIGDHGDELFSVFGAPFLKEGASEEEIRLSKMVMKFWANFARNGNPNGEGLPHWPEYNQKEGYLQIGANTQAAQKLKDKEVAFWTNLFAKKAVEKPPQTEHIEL

recombinant human CES2 = molecular target: T2, recombinant human CES2 (Homo sapiens, UniProt O00748); experiment: Hydrolysis of 2AG and PG-Gs by recombinant CES2; format: biochemical; conditions: for Km / kcat: human CES2, average ± SE of 2-4 independent experiments
T2 sequence (O00748 27-559): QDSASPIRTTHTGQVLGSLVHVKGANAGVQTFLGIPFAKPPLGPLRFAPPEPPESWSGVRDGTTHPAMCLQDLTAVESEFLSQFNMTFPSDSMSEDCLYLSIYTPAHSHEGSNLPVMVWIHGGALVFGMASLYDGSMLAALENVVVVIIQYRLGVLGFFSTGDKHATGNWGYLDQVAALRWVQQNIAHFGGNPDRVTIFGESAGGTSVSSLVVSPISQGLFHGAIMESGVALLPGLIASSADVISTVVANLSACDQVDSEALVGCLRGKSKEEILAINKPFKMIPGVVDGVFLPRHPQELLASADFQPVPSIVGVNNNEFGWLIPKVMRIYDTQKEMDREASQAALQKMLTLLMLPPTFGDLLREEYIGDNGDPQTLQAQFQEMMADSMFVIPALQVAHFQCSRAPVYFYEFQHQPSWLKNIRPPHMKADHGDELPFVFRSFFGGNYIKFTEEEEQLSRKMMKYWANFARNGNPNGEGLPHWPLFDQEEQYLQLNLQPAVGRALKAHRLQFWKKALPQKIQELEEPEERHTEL

[3] = test system: CES1-depleted THP1 monocyte lysates; experiment: PG-G and 2AG hydrolysis by CES1-immunodepleted THP1 monocyte lysates; format: biochemical, human; conditions: 25 μM PG-G or 10 μM 2AG, 30 min; versus preimmune IgG control
How it was run: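 THP1 monocyte lysate was solubilised in 50 mM Tris-HCl (pH 7.4) with 0.5% w/v Brij (1 h, 4°C). It was then incubated overnight with anti-CES1 or preimmune IgG plus protein A-agarose, and depletion was checked by western blot. Substrate (25 μM PG-G or 10 μM 2AG) in the same buffer was preheated 5 min at 37°C, then started with 10-30 μg supernatant lysate; 2AG ran 30 min. Reactions were run in duplicate or triplicate across ≥2 IP experiments, compared by Student's t-test.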

recombinant human MAGL [4] = molecular target: T3, recombinant human MAGL (Homo sapiens, UniProt Q99685); format: biochemical; conditions: substrate 25 μM, 15 min, recombinant human enzymes
T3 sequence (Q99685 1-303): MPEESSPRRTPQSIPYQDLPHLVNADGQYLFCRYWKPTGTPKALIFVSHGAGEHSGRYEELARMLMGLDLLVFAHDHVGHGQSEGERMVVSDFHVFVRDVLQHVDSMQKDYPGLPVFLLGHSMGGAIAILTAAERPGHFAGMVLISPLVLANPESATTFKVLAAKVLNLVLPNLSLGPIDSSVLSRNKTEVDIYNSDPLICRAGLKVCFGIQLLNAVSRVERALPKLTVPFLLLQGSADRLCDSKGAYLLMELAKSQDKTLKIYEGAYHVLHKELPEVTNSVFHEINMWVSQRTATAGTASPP
How it was run: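 Purified recombinant human enzymes were compared; CES1 was expressed in baculovirus-infected Spodoptera frugiperda cells.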

THP1 macrophages [5] = experiment: PG-G and 2AG levels in LPS-primed THP1 macrophages stimulated with ionomycin; format: cell-based, human; conditions: oxon 1 μM, ionomycin 5 μM
intact THP1 monocytes = format: cell-based, human; conditions: PO 1 μM, 30 min; substrate 25 μM, 60 min
THP1 foam cells = experiment: Endogenous 2AG produced by cholesterol-loaded THP1 macrophages; format: cell-based, human; conditions: 24 h
THP1 macrophages [6] = experiment: In situ formation of PG-Gs by LPS-primed THP1 macrophages given exogenous 2AG; format: cell-based, human
recombinant human CES1 [7] = molecular target: T1, recombinant human CES1; experiment: Off-target test: 2AG hydrolysis by recombinant human CES1 with NAM; format: biochemical; conditions: NAM 50 μM, 2AG 25 μM, 10 min pre-incubation
[8] = test system: 31-32kDa enzyme in THP1 lysates; experiment: Activity-based protein profiling with FP-biotin in THP1 lysate: 31-32kDa enzyme; format: biochemical, human
How it was run: (§1)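 THP1 monocyte lysate (1 mg/ml protein in 50 mM Tris-HCl, pH 7.4) was labelled with 2 μM FP-biotin for 1 h at room temperature. Irreversible inhibitors were preincubated for 30 min (37°C) before the probe. For the reversible inhibitor, lysate received inhibitor, then 0.2 μM FP-biotin for 7.5 min, short of full labelling. Reactions were stopped in reducing SDS loading buffer (95°C, 5 min), run on SDS-PAGE and blotted with avidin-HRP.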

[9] = molecular target: T4, native CES1 in THP1 lysates (Homo sapiens, UniProt P23141); experiment: Activity-based protein profiling with FP-biotin in THP1 lysate: CES1; format: biochemical
T4 sequence (P23141 18-567): T1 sequence (P23141 18-567)
How it was run: as §1

recombinant human CES1 [10] = molecular target: T1, recombinant human CES1; experiment: Recombinant human CES1 activity using pNPV as substrate; format: biochemical; conditions: data not shown
recombinant human MAGL [11] = molecular target: T3, recombinant human MAGL; experiment: Off-target test: 2AG hydrolysis by recombinant human MAGL with S-3030; format: biochemical; conditions: S-3030 50 μM, 2AG 25 μM, 10 min pre-incubation
[12] = substrate: CCCCC/C=C\C/C=C\C/C=C\C/C=C\CCCC(=O)OC(CO)CO; experiment: Hydrolysis of 2AG and PG-Gs by recombinant CES2; format: biochemical; conditions: other: human CES2; average ± SE of 2-4 independent experiments; pH 7.4; 37.0 °C
[13] = substrate: CCCCC/C=C\C/C=C\C/C=C\C/C=C\CCCC(=O)OC(CO)CO; experiment: Hydrolysis of 2AG and PG-Gs by recombinant CES1; format: biochemical; conditions: other: human CES1; average ± SE of 2-4 independent experiments; pH 7.4; 37.0 °C
[14] = 1 μM PO 30 min prior to 10 μM 2AG, LPS-pretreated THP1 macrophages
[15] = maximal inhibition using 100 μM S-3030

CN(Cc1cccc(-c2ccncc2)c1)C(=O)Oc1ccc(-c2ccc(C(N)=O)cc2)cc1 [WWL70]
inhibition of 2AG hydrolytic activity in THP1 cell lysate ([1]; specific ABHD6 inhibitor): did not inhibit; also recorded: does not inhibit

CCCCC/C=C\C/C=C\C/C=C\C/C=C\CCCC(=O)NCCO [AEA, arachidonoyl ethanolamide]
hydrolysis of AEA by recombinant CES1 (recombinant human CES1 [2]; amide-containing substrate): neither enzyme could hydrolyze | hydrolysis of AEA by recombinant CES2 (recombinant human CES2; amide-containing substrate): neither enzyme could hydrolyze

prostaglandin F2α glyceryl ester [PGF2α-G]
Km (recombinant human CES1 [2]): 93 ± 43 µM | kcat (recombinant human CES1 [2]): 29 ± 3.5^a,b min^−1 | hydrolysis relative to PGE2-G using CES2 (judged by kcat/Km) (recombinant human CES2): 6.5 fold | hydrolysis by CES2 relative to CES1 (recombinant human CES2; Table 1): three times faster | Km (recombinant human CES2): 35 ± 4.1 µM | kcat (recombinant human CES2): 49 ± 5.4^a min^−1 | reduction of hydrolysis activity of CES1-depleted lysate [3]: 50% | hydrolysis rate by MAGL relative to CES1 (recombinant human MAGL [4]): 4 fold

prostaglandin E2 glyceryl ester [PGE2-G]
Km (recombinant human CES1 [2]): 250 ± 60 µM | kcat (recombinant human CES1 [2]): 90 ± 16^b min^−1 | Km (recombinant human CES2): 705 ± 380 µM | kcat (recombinant human CES2): 150 ± 81 min⁻¹ | reduction of hydrolysis activity of CES1-depleted lysate [3]: 80% | hydrolysis rate by MAGL relative to CES1 (recombinant human MAGL [4]): 2 fold

CCOP(=O)(OCC)Oc1ccc([N+](=O)[O-])cc1 [PO, paraoxon]
PGF2α-G, PGE2-G, and 2AG levels compared to vehicle-treated cells following ionomycin stimulation (THP1 macrophages [5]): did not significantly elevate | inhibition of PGE2-G hydrolysis activity in THP1 cell lysate ([1]; oxon 1 μM): near complete inhibition | inhibition of hydrolysis of exogenous 2AG in THP1 lysate ([1]; oxon 1 μM, 2AG 10 μM): 35% | inhibition of 2AG hydrolysis activity in THP1 lysate ([1]; oxon 10 μM): did not further enhance inhibition | knock down of 2AG hydrolysis activity in THP1 monocyte lysate ([1]; oxon 500 μM): 55% | inhibition of hydrolysis of exogenous 2AG, PGE2-G, or PGF2α-G by intact THP1 monocytes (intact THP1 monocytes): ~ 50% | amount of 2AG in culture medium relative to control group (THP1 foam cells; oxon 1 μM): 3.1 fold | amount of 2AG in culture medium relative to control group (THP1 foam cells; oxon 10 μM): 3.5 fold | increase in PGE2-G levels (THP1 macrophages [6]; [14]): 2 fold | increase in PGF2α-G levels (THP1 macrophages [6]; [14]): 4 fold

CCCCC/C=C\C/C=C\C/C=C\C/C=C\CCCC(=O)N1C(=O)C=CC1=O [NAM, N-arachidonoyl maleimide]
inhibition of recombinant CES1 activity toward 2AG (recombinant human CES1 [7]): inhibits

O=C(Oc1ccc([N+](=O)[O-])cc1)N1CCC(C(O)(c2ccc3c(c2)OCO3)c2ccc3c(c2)OCO3)CC1 [JZL184]
inhibition of the 31-32kDa enzyme (FP-biotin activity probe) ([8]; concentrations as high as 100 μM, 30 min): not inhibited | inhibition of CES1 in THP1 cell lysate (FP-biotin activity blot) ([9]; JZL184 as low as 0.1 μM): completely inhibit | inhibition of recombinant human CES1 activity using pNPV as substrate (recombinant human CES1 [10]): potently inhibit | reduction of PGF2α-G hydrolytic activity in THP1 monocyte lysate ([1]; maximal reduction by JZL184): 80%

CCCCC/C=C\C/C=C\C/C=C\C/C=C\CCCC(=O)OC(CO)CO [2AG, 2-arachidonoylglycerol]
kcat (recombinant human CES1 [2]): 59 min⁻¹ | control THP1 lysate hydrolysis activity ([1]; 25 μM substrate, no inhibitor): 2.5 nmol product/min/mg protein | kcat (recombinant human CES2): 43 min⁻¹ | reduction of hydrolysis activity of CES1-depleted lysate [3]: 64%

O=C1C(=O)c2sccc2-c2ccsc21 [S-3030, thieno[3,2-e][1]benzothiophene-4,5-dione]
inhibition of the 31-32kDa enzyme (FP-biotin band intensity) ([8]; S-3030 0-100 μM, FP-biotin 0.2 μM, 7.5 min): not reduced | IC50 [9]: ~23 µM | inhibition of recombinant human MAGL activity (recombinant human MAGL [11]): did not inhibit; also recorded: does not inhibit | inhibition of 2AG hydrolysis in THP1 monocyte lysate [1, 15]: 55% and 50% | inhibition of PGE2-G hydrolysis in THP1 monocyte lysate [1, 15]: 97% and > 95% | inhibition of PGF2α-G hydrolysis in THP1 monocyte lysate [1, 15]: 80%

COc1ccc2c(c1)c(CC(=O)O)c(C)n2C(=O)c1ccc(Cl)cc1 [indomethacin]
formation of PG-Gs by THP1 macrophages (THP1 macrophages [6]; indomethacin 3 μM added along with CPO prior to 2AG): blocked formation of PG-Gs

B1: recombinant human CES2 (Homo sapiens) (protein)
chain: T2 sequence (O00748 27-559)
Km [12]: 46 ± 13 µM | kcat [12]: 0.717 ± 0.0667 s⁻¹

B2: recombinant human CES1 (Homo sapiens) (protein)
chain: T1 sequence (P23141 18-567)
Km [13]: 49 ± 11 µM | kcat [13]: 0.983 ± 0.0667 s⁻¹
